Laboratory results: ChEMBL document CHEMBL1177650, “Synthesis, structural elucidation and in vitro antiparasitic activity against Trypanosoma cruzi and Leishmania chagasi parasites of novel tetrahydro-1-benzazepine derivatives” (Bioorg Med Chem, 2010)
pIC50: −log10 of the molar value.

Experiments:
Leishmania chagasi [1] = experiment: Antileishmanial activity against Leishmania chagasi MHOM/BR/74/PP75 promastigotes after 72 hrs by haemocytometry; type: functional, organism-based; conditions: MHOM/BR/74/PP75, 72 h
Procedure, shortened: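 Late-phase L. chagasi promastigotes, grown at 28 °C in RPMI 1640 with hemin, HEPES and 10% hiSBF, exposed to threefold serial dilutions (0.3–100 μM) for 72 h at 28 °C; untreated controls. Growth inhibition from haemocytometer counts; IC50/IC90 by sigmoidal regression; triplicates, repeated twice.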

[2] = Selectivity index, CC50 for african green monkey Vero cells to IC50 for Trypanosoma cruzi 320I01 epimastigote; type: functional
Procedure, shortened: (§1)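 Selectivity index computed as CC50 in Vero cells divided by IC50 against the T. cruzi stage named in the line.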

Trypanosoma cruzi [3] = experiment: Antitrypanosomal activity against Trypanosoma cruzi 320I01 epimastigotes after 72 hrs by haemocytometry; type: functional, organism-based; conditions: 320I01, 72 h
Procedure, shortened: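 Late-phase T. cruzi epimastigotes cultured in LIT medium with hiFCS at 28 °C; threefold serial dilutions (0.3–100 μM) for 72 h at 28 °C, untreated controls. Parasites counted in a haemocytometer; IC50/IC90 by sigmoidal regression; each concentration in triplicate, two experiments.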

[4] = Cytotoxicity against human THP1 cells after 72 hrs by MTT assay; type: cell-based; conditions: THP-1 cells
Procedure, shortened: (§2)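 Vero or transformed THP-1 cells incubated with compound (0.3–300 μM) 72 h at 37 °C, 5% CO2; untreated controls. MTT read-out, formazan OD at 580 nm; % cytotoxicity = 100 × (OD control − OD treated)/OD control. CC50/CC90 by sigmoidal regression; triplicates, repeated twice. DMSO stocks 100× concentrated, diluted in medium.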

[5] = Selectivity index, CC50 for human THP1 cells to IC50 for Leishmania chagasi MHOM/BR/74/PP75 promastigotes; type: functional, THP-1
Procedure, shortened: (§3)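 Selectivity index computed as CC50 in THP-1 cells divided by IC50 against the L. chagasi stage named in the line.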

[6] = Cytotoxicity against african green monkey Vero cells after 72 hrs by MTT assay; type: cell-based; conditions: chlorocebus sabaeus; procedure, shortened: as §2
[7] = Selectivity index, CC50 for human THP1 cells to IC50 for Leishmania chagasi MHOM/BR/74/PP75 amastigotes; type: functional, THP-1; procedure, shortened: as §3
[8] = Selectivity index, CC50 for african green monkey Vero cells to IC50 for Trypanosoma cruzi 320I01 amastigotes; type: functional; procedure, shortened: as §1
Leishmania chagasi [9] = experiment: Antileishmanial activity against Leishmania chagasi MHOM/BR/74/PP75 amastigotes infected in human THP1 cells after 5 days by Giemsa staining; type: functional, organism-based; conditions: MHOM/BR/74/PP75, THP-1, 120 h
Procedure, shortened: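 THP-1 cells (RPMI, 5% hiSBF, 37 °C, 5% CO2) transformed, then infected 24 h with late-phase L. chagasi promastigotes at parasite:cell 10:1. Treated with compound dilutions (top 100 μM) 5 days at 37 °C, 5% CO2, medium changed once after 3 days. Infected cells counted per 300 cells on methanol-fixed Giemsa slides; IC50/IC90 by sigmoidal regression; triplicates, repeated twice.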

Trypanosoma cruzi [10] = experiment: Antitrypanosomal activity against Trypanosoma cruzi 320I01 amastigotes infected in african green monkey Vero cells after 5 days by Giemsa staining; type: functional, organism-based; conditions: 320I01, Vero, 120 h
Procedure, shortened: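 Vero cells (RPMI, 5% hiSBF, 37 °C, 5% CO2) infected 24 h with tissue-derived T. cruzi trypomastigotes at parasite:cell 10:1. Compound dilutions (top 100 μM) applied 5 days at 37 °C, 5% CO2, medium changed once at day 3. Infected cells scored per 300 cells on methanol-fixed Giemsa preparations; IC50/IC90 by sigmoidal regression; triplicates, two experiments.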

Compound | pIC50 (Leishmania chagasi [1]) | IC90 (Leishmania chagasi [1]) [µM] | Selectivity Index [2] | pIC50 (Trypanosoma cruzi [3]) | IC90 (Trypanosoma cruzi [3]) [µM] | CC50 at 72 h [4] [µM] | CC90 at 72 h [4] [µM] | Selectivity Index [5] | CC50 at 72 h [6] [µM] | CC90 at 72 h [6] [µM] | Selectivity Index [7] | Selectivity Index [8] | pIC50 (Leishmania chagasi [9]) | IC90 (Leishmania chagasi [9]) [µM] | pIC50 (Trypanosoma cruzi [10]) | IC90 (Trypanosoma cruzi [10]) [µM]
Fc1ccccc1[C@@H]1C[C@@H]2Cc3cc(Cl)ccc3N1O2 (relative stereo) | 4.62 | 67.3 | 6.51 | 4.72 | 38.1 | > 300 | > 300 | >12 | 123 | > 300 | >3 | >1 | < 4.00 | > 100 | < 4.00 | > 100
Fc1ccccc1[C@@H]1C[C@@H]2Cc3ccccc3N1O2 (relative stereo) | 4.39 | 47 | >3 | < 4.00 | > 100 | 200 | > 300 | 4.93 | > 300 | > 300 | >2 | >5 | < 4.00 | > 100 | 4.23 | 96.4
Cc1ccc([C@@H]2C[C@@H]3Cc4cc(C)ccc4N2O3)cc1 (relative stereo) | 4.00 | > 100 | 8.97 | 4.63 | 85.4 | 74 | 126 | 0.75 | 208 | > 300 | >0.74 | 4.6 | < 4.00 | > 100 | 4.34 | 90
Clc1ccc([C@@H]2C[C@@H]3Cc4cc(Cl)ccc4N2O3)cc1 (relative stereo) | 4.48 | 50.1 | >20 | 4.82 | > 100 | > 300 | > 300 | >9 | > 300 | > 300 | >3 | >3 | < 4.00 | > 100 | < 4.00 | > 100
Fc1ccc([C@@H]2C[C@@H]3Cc4ccccc4N2O3)cc1 (relative stereo) | < 4.00 | > 100 | >3 | < 4.00 | > 100 | 183 | > 300 | >1 | > 300 | > 300 | >1 | >3 | < 4.00 | > 100 | < 4.00 | > 100
COc1cccc([C@@H]2C[C@@H]3Cc4ccccc4N2O3)c1 (relative stereo) | 4.26 | > 100 | >3 | < 4.00 | > 100 | > 300 | > 300 | >5 | > 300 | > 300 | >3 | >3 | < 4.00 | > 100 | < 4.00 | > 100
Clc1ccc2c(c1)C[C@H]1C[C@@H](c3ccc(Br)cc3)N2O1 (relative stereo) | 4.49 | 42.2 | >10 | 4.52 | > 100 | 236 | > 287 | 7.24 | > 300 | > 287 | >2 | >4 | < 4.02 | > 95.4 | 4.22 | > 95.4
Fc1ccc2c(c1)C[C@H]1C[C@@H](c3ccc(Cl)cc3)N2O1 (relative stereo) | 4.45 | 41.8 | >8 | 4.45 | 85.8 | > 300 | > 300 | >8 | > 300 | > 300 | >3 | >7 | < 4.00 | > 100 | 4.40 | 104
